The results in this text go back to article PMC4661106 (Bioorganic & medicinal chemistry, 2015).

Data set [1] deals with T1, HIV-1 PR (Human immunodeficiency virus type 1 group M subtype B, UniProt P04585). The class given is biochemical.
The target in data set [2] is T1, HIV-1 PR. Nature of the data set: Michaelis-Menten kinetics, mode of inhibition. The class given is biochemical. The following applies: Michaelis-Menten analysis, Figure 4.
In data set [3] the test system is HIV replication in TZM-bl cells. In words: Viral replication inhibition assay, luciferase reporter. The format is cell-based. As to conditions: doses of 50 μM or higher, MOI = 0.01. The method in brief: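 TZM-bl cells (HeLa-derived; CD4, CCR5, CXCR4; tat-driven luciferase) were seeded at 1×10^4 cells/mL and incubated overnight. The medium was then replaced with replication-competent pNL4-3 HIV or mock, in medium with carrier or test compound at final 25, 50 or 100 μM. Final DMSO was 0.25%. Conditions were run in triplicate. On the indicated days post infection, cells were PBS-washed and luciferase was read. RLU was expressed relative to the untreated control.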
In general terms: Reporter assays use an easily measured gene product as a stand-in for the process of interest.

A short description of the next data set: Compound solubility. The class given is physicochemical.
A further data set deals with MT-4 cells. Nature of the data set: Endpoint cytotoxicity assay, viable cells by trypan-blue dye exclusion. The following applies: three days, Figure 5; for general cytotoxicity to MT-4 cells: at 100 μM; for general cytotoxicity: tolerated by MT-4 cells: up to 50 μM. The class given is cell-based. The essentials:
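Uninfected MT-4 cells were seeded at 2 × 10^5 cells/ml, in triplicate, in medium with carrier only or test compound at 10, 50 or 100 μM. Compounds were dissolved in DMSO and diluted in medium to a final DMSO of 0.25%. Incubation was 37 °C, 5% CO2. After three days, viable cells were counted by trypan-blue dye exclusion.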

Usually Ki stands for the dissociation constant of the complex between target and ligand, obtained from inhibition or displacement. A low value points to higher affinity. As for `CCCCCCCCCCNC(=O)CN1C(=O)[C@@H](CC(C)C)N=C(C)c2ccc(C(=O)OC(C)(C)C)cc21` [Compound 8o, (R)-tert-Butyl 3-isobutyl-5-methyl-2-oxo-1-(2-oxo-2-(decylamino)ethyl)-2,3-dihydro-1H-benzo[e][1,4]diazepine-8-carboxylate], on HIV-1 PR [1], the inhibition constant (Ki) is over 200 µM.

Take `CC1=N[C@H](Cc2ccccc2)C(=O)Nc2cc(C(=O)O)ccc21` [Compound 7g, (R)-3-benzyl-5-methyl-2-oxo-2,3-dihydro-1H-benzo[e][1,4]diazepine-8-carboxylic acid]: on HIV-1 PR [1], the inhibition constant (Ki) is over 200 µM.

On to `CCCCCCCCCCNC(=O)CN1C(=O)[C@@H](CC(C)C)N=C(C)c2ccc(C(=O)O)cc21` [Compound 9o, (R)-3-Isobutyl-5-methyl-2-oxo-1-(2-oxo-2-(decylamino)ethyl)-2,3-dihydro-1H-benzo[e][1,4]diazepine-8-carboxylic acid], for which, on HIV-1 PR [2], the mode of inhibition result was “competitive inhibitor”. Further, the “inhibition of HIV replication within cells (RLU relative to control)” value (from here on “inhibition … (RLU relative to control)”) in data set [3] is “appeared to inhibit HIV replication”. Besides, the solubility result in “Compound solubility” is “poor solubility”. Also, in the data set with MT-4 cells, the “general cytotoxicity to MT-4 cells” value is reported as “particularly cytotoxic” and the “general cytotoxicity: tolerated by MT-4 cells” value (“general cytotoxicity: tolerated” below) was “tolerated”.

The molecule `CC1=N[C@H](CC(C)C)C(=O)N(CC(=O)N2CCNCC2)c2cc(C(=O)O)ccc21` [Compound 9r, (R)-3-Isobutyl-5-methyl-2-oxo-1-(2-oxo-2-(piperazin-1-yl)ethyl)-2,3-dihydro-1H-benzo[e][1,4]diazepine-8-carboxylic acid] displayed an inhibitory constant (Ki) at HIV-1 PR [1] of over 200 µM.

For `CC1=N[C@@H](Cc2ccccc2)C(=O)Nc2cc(C(=O)O)ccc21` [Compound 7f, (S)-3-Benzyl-5-methyl-2-oxo-2,3-dihydro-1H-benzo[e][1,4]diazepine-8-carboxylic acid], the Ki on HIV-1 PR [1] was over 200 µM.

Take `CC1=N[C@H](CC(C)C)C(=O)N(Cc2ccc(-c3ccccc3)cc2)c2cc(C(=O)O)ccc21` [Compound 9j, (R)-1-([1,1′-Biphenyl]-4-ylmethyl)-3-isobutyl-5-methyl-2-oxo-2,3-dihydro-1H-benzo[e][1,4]diazepine-8-carboxylic acid]: the “inhibition … (RLU relative to control)” value in data set [3] is “appeared to inhibit HIV replication”. In addition, in the data set on MT-4 cells, the “general cytotoxicity to MT-4 cells” value was “particularly cytotoxic” and the “general cytotoxicity: tolerated” value is “tolerated”.

The molecule `CC1=N[C@H](CC(C)C)C(=O)N(Cc2ccccc2)c2cc(C(=O)OC(C)(C)C)ccc21` [Compound 8h, (R)-tert-Butyl 1-benzyl-3-isobutyl-5-methyl-2-oxo-2,3-dihydro-1H-benzo[e][1,4]diazepine-8-carboxylate] had a Ki on HIV-1 PR [1] of over 200 µM.

On HIV-1 PR [1], `CCC(C)[C@@H]1N=C(C)c2ccc(C(=O)OC(C)(C)C)cc2NC1=O` (stereo in doubt) [Compound 6e, (S)-tert-Butyl 3-((R)-sec-butyl)-5-methyl-2-oxo-2,3-dihydro-1H-benzo[e][1,4]diazepine-8-carboxylate] registered a Ki of over 200 µM.

In the case of `CC1=N[C@H](CC(C)C)C(=O)Nc2cc(C(=O)OC(C)(C)C)ccc21` [Compound 6d, (R)-tert-Butyl 3-isobutyl-5-methyl-2-oxo-2,3-dihydro-1H-benzo[e][1,4]diazepine-8-carboxylate], at HIV-1 PR [1], the inhibition constant Ki was over 200 µM.

In the case of `CC1=N[C@H](CC(C)C)C(=O)N(CC(=O)O)c2cc(C(=O)O)ccc21` [Compound 9l, (R)-1-(Carboxymethyl)-3-isobutyl-5-methyl-2-oxo-2,3-dihydro-1H-benzo[e][1,4]diazepine-8-carboxylic acid], the inhibition constant (Ki) at HIV-1 PR [1] was over 200 µM.

Molecule `CC1=N[C@H](CC(C)C)C(=O)N(CC(C)C)c2cc(C(=O)O)ccc21` [Compound 9k, (R)-1,3-Diisobutyl-5-methyl-2-oxo-2,3-dihydro-1H-benzo[e][1,4]diazepine-8-carboxylic acid] showed a Ki at HIV-1 PR [1] of over 200 µM.

At HIV-1 PR [1], `CCCCCCNC(=O)CN1C(=O)[C@@H](CC(C)C)N=C(C)c2ccc(C(=O)OC(C)(C)C)cc21` [Compound 8q, (R)-tert-Butyl 3-isobutyl-5-methyl-2-oxo-1-(2-oxo-2-(hexylamino)ethyl)-2,3-dihydro-1H-benzo[e][1,4]diazepine-8-carboxylate] showed a Ki of over 200 µM.

As for `CC1=N[C@H](CC(C)C)C(=O)N(Cc2ccccc2)c2cc(C(=O)O)ccc21` [Compound 9h, (R)-1-Benzyl-3-isobutyl-5-methyl-2-oxo-2,3-dihydro-1H-benzo[e][1,4]diazepine-8-carboxylic acid], at HIV-1 PR [1], the Ki was over 200 µM.

Regarding `CC1=N[C@H](CC(C)C)C(=O)N(CC(=O)N2CCN(C(=O)OCC3c4ccccc4-c4ccccc43)CC2)c2cc(C(=O)OC(C)(C)C)ccc21` [Compound 8t, (R)-tert-Butyl 1-(2-(4-(((9H-fluoren-9-yl)methoxy)carbonyl)piperazin-1-yl)-2-oxoethyl)-3-isobutyl-5-methyl-2-oxo-2,3-dihydro-1H-benzo[e][1,4]diazepine-8-carboxylate], the Ki on HIV-1 PR [1] is over 200 µM.

For the molecule `CC1=N[C@H](CC(C)C)C(=O)N(Cc2ccc(C3CCCCC3)cc2)c2cc(C(=O)O)ccc21` [Compound 9d, (R)-1-(4-Cyclohexylbenzyl)-3-isobutyl-5-methyl-2-oxo-2,3-dihydro-1H-benzo[e][1,4]diazepine-8-carboxylic acid], the “inhibition … (RLU relative to control)” value in data set [3] was “appeared to inhibit HIV replication”. Besides, in the data set with MT-4 cells, the “general cytotoxicity to MT-4 cells” value was “particularly cytotoxic” and the “general cytotoxicity: tolerated” value is on record as “tolerated”.

Regarding `CC1=NCC(=O)Nc2cc(C(=O)OC(C)(C)C)ccc21` [Compound 6a, tert-Butyl 5-methyl-2-oxo-2,3-dihydro-1H-benzo[e][1,4]diazepine-8-carboxylate], the inhibition constant (Ki) at HIV-1 PR [1] is over 200 µM.

`CC1=N[C@H](CC(C)C)C(=O)N(Cc2ccncc2)c2cc(C(=O)OC(C)(C)C)ccc21` [Compound 8m, (R)-tert-Butyl 3-isobutyl-5-methyl-2-oxo-1-(pyridin-4-ylmethyl)-2,3-dihydro-1H-benzo[e][1,4]diazepine-8-carboxylate] displayed an inhibitory constant (Ki) at HIV-1 PR [1] of over 200 µM.

Consider `CC1=N[C@H](CC(C)C)C(=O)N(Cc2ccncc2)c2cc(C(=O)O)ccc21` [Compound 9m, (R)-3-Isobutyl-5-methyl-2-oxo-1-(pyridin-4-ylmethyl)-2,3-dihydro-1H-benzo[e][1,4]diazepine-8-carboxylic acid], for which the Ki on HIV-1 PR [1] is over 200 µM.

At HIV-1 PR [1], `CC1=N[C@@H](CC(C)C)C(=O)Nc2cc(C(=O)O)ccc21` [Compound 7c, (S)-3-Isobutyl-5-methyl-2-oxo-2,3-dihydro-1H-benzo[e][1,4]diazepine-8-carboxylic acid] displayed a Ki of over 200 µM.

As to `CC1=N[C@H](CC(C)C)C(=O)N(CC(=O)N2CCN(C(=O)OCc3ccccc3)CC2)c2cc(C(=O)OC(C)(C)C)ccc21` [Compound 8s, (R)-tert-Butyl 1-(2-(4-((benzyloxy)carbonyl)piperazin-1-yl)-2-oxoethyl)-3-isobutyl-5-methyl-2-oxo-2,3-dihydro-1H-benzo[e][1,4]diazepine-8-carboxylate], the inhibition constant Ki on HIV-1 PR [1] is over 200 µM.

As to `CC1=N[C@@H](C)C(=O)Nc2cc(C(=O)OC(C)(C)C)ccc21` [Compound 6b, (S)-tert-Butyl 3,5-dimethyl-2-oxo-2,3-dihydro-1H-benzo[e][1,4]diazepine-8-carboxylate], the inhibition constant (Ki) at HIV-1 PR [1] was over 200 µM.

With `CC1=N[C@H](CC(C)C)C(=O)Nc2cc(C(=O)O)ccc21` [Compound 7d, (R)-3-Isobutyl-5-methyl-2-oxo-2,3-dihydro-1H-benzo[e][1,4]diazepine-8-carboxylic acid], the Ki on HIV-1 PR [1] was over 200 µM.

Turning to `CCCCCCCCCCCCCCCCNC(=O)CN1C(=O)[C@@H](CC(C)C)N=C(C)c2ccc(C(=O)O)cc21` [Compound 9p, (R)-3-isobutyl-5-methyl-2-oxo-1-(2-oxo-2-(hexadecylamino)ethyl)-2,3-dihydro-1H-benzo[e][1,4]diazepine-8-carboxylic acid], the “inhibition … (RLU relative to control)” value in data set [3] is “appeared to inhibit HIV replication”. Moreover, in the data set on MT-4 cells, the “general cytotoxicity to MT-4 cells” value was “particularly cytotoxic” and the “general cytotoxicity: tolerated” value is “All but 9p were tolerated”.

For `CC1=N[C@@H](C)C(=O)Nc2cc(C(=O)O)ccc21` [Compound 7b, (S)-3,5-Dimethyl-2-oxo-2,3-dihydro-1H-benzo[e][1,4]diazepine-8-carboxylic acid], the inhibition constant Ki on HIV-1 PR [1] was over 200 µM.
